Laboratory results taken from ChEMBL document CHEMBL1126752, “Synthesis and biological activity of cis-(3aR)-(-)-2,3,3a,4,5,9b-hexahydro- 3-propyl-1H-benz[e]indole-9-carboxamide: a potent and selective 5-HT1A receptor agonist with good oral availability” (J Med Chem, 1993).
Calls of active or inactive are those of the source. The rule behind the calls is not given here.

Legend:
[1] = molecular target: T1, 5-hydroxytryptamine receptor 1A (Homo sapiens, UniProt P08908); assay: Binding affinity against [3H]8-OH-DPAT-labeled 5-hydroxytryptamine 1A receptor sites in cloned CHO cells; assay type: cell-based
T1 sequence (P08908 whole entry): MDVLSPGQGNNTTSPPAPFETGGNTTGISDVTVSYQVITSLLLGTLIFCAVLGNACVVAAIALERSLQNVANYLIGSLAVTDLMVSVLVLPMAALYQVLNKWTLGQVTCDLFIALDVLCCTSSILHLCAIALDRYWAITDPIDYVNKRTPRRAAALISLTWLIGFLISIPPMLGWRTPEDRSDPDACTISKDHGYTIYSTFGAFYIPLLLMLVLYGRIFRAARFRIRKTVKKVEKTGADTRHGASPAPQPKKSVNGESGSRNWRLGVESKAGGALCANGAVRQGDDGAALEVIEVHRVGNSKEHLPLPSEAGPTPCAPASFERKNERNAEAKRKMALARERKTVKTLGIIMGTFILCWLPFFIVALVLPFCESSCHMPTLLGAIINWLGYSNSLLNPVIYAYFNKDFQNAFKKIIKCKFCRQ
In short: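 Competition binding against [3H]-8-OH-DPAT (85 Ci/mmol, 1.2 nM) using 11 dilutions of test compound. Receptor was cloned mammalian 5-HT1A expressed in CHO-K1 cells. IC50 from a one-site nonlinear least-squares fit, converted to Ki by Cheng-Prusoff. Ki reported ±SEM.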

Felis catus [2] = assay: Maximum decrease in blood pressure observed following 1 mg/kg dose in anesthetized cat; assay type: functional; design: unit not given here
In short: (§1)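 Adult cats (2.5-4.0 kg) anesthetized with ketamine 11 mg/kg im then chloralose 80 mg/kg iv. Animals paralyzed with gallamine, ventilated, and kept at 37-38 °C. Blood pressure recorded via femoral artery. Sympathetic activity quantified by cumulative integration. Increasing doses given iv cumulatively at 20-min intervals.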

Felis catus [3] = assay: Maximum decrease in sympathetic nerve discharge in anesthetized cat.; assay type: functional; in short: as §1
Felis catus [4] = assay: Percent arterial blood pressure at sympathetic nerve discharge in anesthetized cat; assay type: functional; in short: as §1
Felis catus [5] = assay: Inhibition of sympathetic nerve discharge (SND) in anesthetized cat; assay type: functional; in short: as §1
Mus musculus [6] = assay: Swimming activity of the treated mice/control mice at 39 umol/kg, sc (p < 0.01); assay type: functional
Mus musculus [7] = assay: Swimming activity of the treated mice/control mice at 6.6 umol/kg, sc; assay type: functional
Rattus norvegicus [8] = assay: DOPA accumulation in limbic system of reserpinized rats following peroral administration at highest dose tested (50 umol/kg); Partially active; assay type: functional, organism-based
Rattus norvegicus [9] = assay: 5-HTP accumulation in corpus striatum of reserpinized rats following peroral administration; assay type: functional; details: po
Rattus norvegicus [10] = assay: 5-HTP accumulation in corpus striatum of reserpinized rats following subcutaneous administration; assay type: functional; details: sc
Rattus norvegicus [11] = species on record: Rattus norvegicus; assay: Inhibition of 5-HT1A cell firing in rats; assay type: functional
In short: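 Male Sprague-Dawley rats (280-330 g) under chloral hydrate anesthesia (400 mg/kg ip), drug given iv via femoral vein in distilled water. Dorsal raphe serotonergic neurons recorded extracellularly and confirmed histologically by dye deposit. Firing rate followed by integrated ratemeter.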

Rattus norvegicus [12] = assay: 5-HTP accumulation in hemispheres of reserpinized rats following peroral administration; assay type: functional; details: po
Rattus norvegicus [13] = assay: 5-HTP accumulation in hemispheres of reserpinized rats following subcutaneous administration; assay type: functional; details: sc
Rattus norvegicus [14] = assay: 5-HTP accumulation in limbic system of reserpinized rats following peroral administration; assay type: functional; details: po
Rattus norvegicus [15] = assay: 5-HTP accumulation in limbic system of reserpinized rats following subcutaneous administration; assay type: functional; details: sc
Rattus norvegicus [16] = assay: DOPA accumulation in corpus striatum of reserpinized rats following peroral administration at highest dose tested (50 umol/kg); Inactive; assay type: functional, organism-based
Rattus norvegicus [17] = assay: DOPA accumulation in corpus striatum of reserpinized rats following subcutaneous administration at highest dose tested (50 umol/kg); Inactive; assay type: functional, organism-based
Rattus norvegicus [18] = assay: DOPA accumulation in hemispheres of reserpinized rats following peroral administration at highest dose tested (50 umol/kg); Inactive; assay type: functional, organism-based
Rattus norvegicus [19] = assay: DOPA accumulation in hemispheres of reserpinized rats following subcutaneous administration at highest dose tested (50 umol/kg); Inactive; assay type: functional, organism-based
Rattus norvegicus [20] = assay: DOPA accumulation in limbic system of reserpinized rats following subcutaneous administration at highest dose tested (50 umol/kg); Inactive; assay type: functional, organism-based
Rattus norvegicus [21] = assay: In vivo motor activity at 5 umol/kg (sc) in male rats expressed as accumulated counts/30 min (p < 0.001); assay type: functional
Rattus norvegicus [22] = assay: In vivo motor activity at 50 umol/kg (po) in male rats expressed as accumulated counts/30 min (p < 0.001); assay type: functional
Rattus norvegicus [23] = species on record: Rattus norvegicus; assay: Compound was tested for gross behavioral response in rats; full-blown 5-HT syndrome; assay type: functional, organism-based
Mus musculus [24] = assay: Effect on hypothermia in mice following peroral administration; details: po
Mus musculus [25] = assay: Effect on hypothermia in mice following subcutaneous administration; details: sc
Rattus norvegicus [26] = assay: DOPA accumulation in limbic system of reserpinized rats following peroral administration at highest dose tested (50 umol/kg); Inactive; assay type: functional, organism-based
Rattus norvegicus [27] = assay: Oral availability obtained from blood plasma levels of the parent compound following 5 umol /kg intravenous and 40 umol /kg peroral administration; assay type: functional, organism-based
In short: (§2)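 Male Sprague-Dawley rats (300 g) sampled from arterial catheters 24 h after surgery over 10-24 h. Dosing was 5 µmol/kg iv and 40 µmol/kg po, with oral rats fasted 18 h. Parent drug in blood measured by GC/MS after pH 11 dichloromethane extraction with internal standard, samples run in duplicate. Availability from po/iv AUC ratio (n = 4).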

Mus musculus [28] = assay: Swimming activity of the treated mice/control mice at 39 umol/kg, sc; assay type: functional
Mus musculus [29] = assay: Swimming activity of the treated mice/control mice at 12 umol/kg, sc; assay type: functional
Rattus norvegicus [30] = assay: In vivo motor activity at 50 umol/kg (sc) in male rats expressed as accumulated counts/30 min; assay type: functional
Mus musculus [31] = assay: Swimming activity of the treated mice/control mice at 1.2 umol/kg, sc; assay type: functional
Mus musculus [32] = assay: Swimming activity of the treated mice/control mice at 12 umol/kg, sc (p < 0.001); assay type: functional
Mus musculus [33] = assay: Swimming activity of the treated mice/control mice at 3.9 umol/kg, sc (p < 0.001); assay type: functional
Mus musculus [34] = assay: Swimming activity of the treated mice/control mice at 39 umol/kg, sc (p < 0.001); assay type: functional
Rattus norvegicus [35] = assay: In vivo motor activity at 50 umol/kg (sc) in male rats expressed as accumulated counts/30 min (p < 0.01); assay type: functional
[36] = Half-life time in rats; assay type: ADME, organism-based; details: rat, in vivo; in short: as §2
Rattus norvegicus [37] = assay: 5-HTP accumulation in corpus striatum of reserpinized rats following subcutaneous administration.; assay type: functional; details: sc
Rattus norvegicus [38] = assay: 5-HTP accumulation in hemispheres of reserpinized rats following subcutaneous administration.; assay type: functional; details: sc
Rattus norvegicus [39] = assay: In vivo motor activity at 12.5 umol/kg (po) in male rats expressed as accumulated counts/30 min (p < 0.001); assay type: functional
Rattus norvegicus [40] = assay: In vivo motor activity at 12.5 umol/kg (sc) in male rats expressed as accumulated counts/30 min (p < 0.001); assay type: functional
Rattus norvegicus [41] = species on record: Rattus norvegicus; assay: Compound was tested for gross behavioral response in rats; partial 5-HT syndrome; assay type: functional, organism-based

| SMILES | Ki [1] | Max decrease (Felis catus [2]) | Max decrease (Felis catus [3]) | BP (Felis catus [4]) | ED50 (Felis catus [5]) | ED50 (Rattus norvegicus [9]) | ED50 (Rattus norvegicus [10]) | ED50 (Rattus norvegicus [11]) | ED50 (Rattus norvegicus [12]) | ED50 (Rattus norvegicus [13]) | ED50 (Rattus norvegicus [14]) | ED50 (Rattus norvegicus [15]) | ED50 (Rattus norvegicus [17]) | ED50 (Rattus norvegicus [19]) | ED50 (Rattus norvegicus [20]) | Response (Rattus norvegicus [23]) | ED50 (Mus musculus [24]) | ED50 (Mus musculus [25]) | Swimming activity (Mus musculus [28]) | Swimming activity (Mus musculus [31]) | other results |
| --- | --- | --- | --- | --- | --- | --- | --- | --- | --- | --- | --- | --- | --- | --- | --- | --- | --- | --- | --- | --- | --- |
| O=C(NCCN1CCN(c2cccc3c2OCC(CO)O3)CC1)c1ccc(F)cc1 (single isomer, unassigned; (+)) | 2.9 nM | 55 | 2 | 79% | 0.14 µmol/kg | 0.27 µmol/kg | 0.55 µmol/kg | 0.16 µmol/kg | 0.36 µmol/kg | 0.63 µmol/kg | 0.36 µmol/kg | 0.63 µmol/kg | inactive | inactive | inactive | Active | 1.6 µmol/kg | 0.16 µmol/kg |  |  | Swimming activity (Mus musculus [6]): 3.3; Swimming activity (Mus musculus [7]): 0.6; ED50 (Rattus norvegicus [8]): Weak activity; ED50 (Rattus norvegicus [16]): inactive; ED50 (Rattus norvegicus [18]): inactive; Accumulated counts/30 min (Rattus norvegicus [21]): 84; Accumulated counts/30 min (Rattus norvegicus [22]): 135 |
| CCCN1CC[C@H]2c3c(cccc3C(N)=O)CC[C@H]21 (stereo in doubt; (-)-3a) [listing 1 of 2 here] |  |  |  |  |  |  |  |  |  |  |  |  |  |  |  | Active |  |  |  |  | NA (Rattus norvegicus [16]): inactive; NA (Rattus norvegicus [17]): inactive; NA (Rattus norvegicus [18]): inactive; NA (Rattus norvegicus [19]): inactive; NA (Rattus norvegicus [26]): inactive; NA (Rattus norvegicus [20]): inactive; bioavailability (Rattus norvegicus [27]): 46% |
| CCCN1CCC2c3c(cccc3C(N)=O)CC[C@@H]21 (single isomer, unassigned; (+)-3b) | > 1440 nM |  |  |  |  |  |  |  |  |  |  |  |  |  |  |  |  |  | 1.1 |  | Swimming activity (Mus musculus [29]): 1.2; Accumulated counts/30 min (Rattus norvegicus [30]): 9 |
| CCCN1CCC2c3c(cccc3C(N)=O)CC[C@@H]21 (single isomer, unassigned; (+)-3a) | 17 nM |  |  |  |  |  | 1.6 µmol/kg | > 1.2 µmol/kg |  | 5.2 µmol/kg |  | 1.8 µmol/kg |  |  |  |  | 28 µmol/kg | 8.9 µmol/kg |  | 1 | Swimming activity (Mus musculus [32]): 4.7; Swimming activity (Mus musculus [33]): 4; Swimming activity (Mus musculus [34]): 8.3; Accumulated counts/30 min (Rattus norvegicus [35]): 17 |
| CCCN1CC[C@H]2c3c(cccc3C(N)=O)CC[C@H]21 (stereo in doubt; (-)-3a) [listing 2 of 2 here] | 1.9 nM | 52 | 0 | 83% | 0.049 µmol/kg | < 0.2 µmol/kg |  | 0.023 µmol/kg | 0.28 µmol/kg |  | 0.23 µmol/kg | 0.28 µmol/kg |  |  |  |  | 2.8 µmol/kg | 0.4 µmol/kg | 1.1 | 1.5 | half-life [36]: 2 h; Swimming activity (Mus musculus [32]): 7.1; Swimming activity (Mus musculus [33]): 4.7; ED50 (Rattus norvegicus [37]): 0.07 µmol/kg; ED50 (Rattus norvegicus [38]): 0.32 µmol/kg; Accumulated counts/30 min (Rattus norvegicus [39]): 173; Accumulated counts/30 min (Rattus norvegicus [40]): 249 |
| CCCN1CC[C@H]2c3c(cccc3C(N)=O)CC[C@H]21 (stereo in doubt; (-)-3b) |  |  |  |  |  |  |  |  |  |  |  |  | inactive | inactive | inactive |  |  |  |  |  | Response (Rattus norvegicus [41]): Partially active |
